Assay outcomes from PubChem.
Sampled rows, rich in hits. Any-hit rate of the full collection: about 1.4%.
NR1D1 modulator – modulators of Rev-erb alpha DNA binding, primary screen, biochemical, FITC-DNA, fluorescence polarization, uHTS; activity, % at 10 µM; Rev-erbα–FITC-DNA binding, 90 min; 370,000 tested, 0.79% active;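 active means activity above about 14%, limit read from the data; passing the limit was not always enough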;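 further: 0% = DMSO wells with 35 nM protein and 100% = DMSO wells with 750 nM protein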
NR2E3 ag-1 – inhibitors of NR2E3-RetCOR corepressor binding, primary screen, NR2E3 agonist project, biochemical, TR-FRET, GST-NR2E3, biotin-RetCOR | Photoreceptor-specific nuclear receptor (Homo sapiens), Q9Y5X4 | 1536-well | inhibition of corepressor binding, % at 4.78 µM | 320,000 tested, 0.12% active;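 active means percent inhibition above the cutoff of mean plus 3 SD of all tested compounds, set per screening campaign, cut at about 20% in these data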;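 further: 0% = DMSO wells and 100% = biotin wells as full block of FRET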
Target sequence (Q9Y5X4 whole entry, looked up): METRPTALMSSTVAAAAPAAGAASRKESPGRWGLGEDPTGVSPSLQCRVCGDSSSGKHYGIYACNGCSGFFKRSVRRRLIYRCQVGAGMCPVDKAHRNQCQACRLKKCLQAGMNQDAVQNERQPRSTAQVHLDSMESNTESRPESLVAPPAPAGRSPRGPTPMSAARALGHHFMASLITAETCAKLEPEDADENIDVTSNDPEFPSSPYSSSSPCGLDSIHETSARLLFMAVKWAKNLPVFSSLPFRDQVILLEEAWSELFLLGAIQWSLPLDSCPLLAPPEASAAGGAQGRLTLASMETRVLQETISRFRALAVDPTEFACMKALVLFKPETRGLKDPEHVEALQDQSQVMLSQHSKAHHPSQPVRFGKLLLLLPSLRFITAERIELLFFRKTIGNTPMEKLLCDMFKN
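system = GST-tagged NR2E3 plus biotinylated RetCOR corepressor | input = 1.35 nM GST-NR2E3 | also added = 7 nM biotin-RetCOR | schedule = 5 h incubation at 4 °C | measured by = TR-FRET with europium anti-GST and streptavidin-D2, 340 nm excitation | read-out = percent loss of FRET ratio relative to control wells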
NR2E3 ag-2 – NR2E3 agonists in two-hybrid cells, primary screen, cell-based, luminescence, CHO-S, Gal4-NCOR/VP16-NR2E3. luciferase. inhibition of corepressor binding, % at 3.98 µM. 360,000 tested, 0.35% active. AID 602229, 2012;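 active means inhibition above the mean of all tested compounds plus 3 SD, cut at about 70% in these data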;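 further: 0% = DMSO with NR2E3 transfected cells and 100% = cells lacking NR2E3 construct; higher means lower luciferase signal from less NR2E3 corepressor binding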
PG9 binder – binders of HIV-1 gp120 antibody PG9, primary screen, biochemical, TR-FRET; HIV-1 gp120 / PG9 antibody interaction; AID 624416, 2012; 360,000 tested, 0.43% active; inhibition, % at 6.7 µM; TR-FRET gp120-PG9 antibody binding; in the data active means inhibition above about 8.5%
NR2E3 ag confirm – NR2E3 agonists, confirmation, biochemical, TR-FRET. shares compounds with NR2E3 ag-1. cell-free NR2E3 corepressor release, 5 h. activation (reported as inhibition), % at 3.98 µM. 360 tested, 39% active; in the data active means activation above about 20%
PPARg-NCOR2 ctr – agonists of PPARg-NCOR2 corepressor interaction, counter-screen for NR2E3 agonist project, biochemical, TR-FRET | shares compounds with NR2E3 ag-1 | TR-FRET PPARg-NCOR2 coregulator interaction | inhibition, % at 3.98 µM | 360 tested, 45% active | AID 504787, 2011; in the data active means inhibition above about 20%;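 further: 0% = DMSO vehicle and 100% = wells without protein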
PG9 binder conf – binders of anti-gp120 antibody PG9, confirmation, biochemical, TR-FRET; AID 651571, 2012; shares compounds with PG9 binder; TR-FRET PG9 antibody binding; 1,500 tested, 90% active; inhibition, % at 6.7 µM; in the data active means inhibition above about 9%
PGV04 Ab binding – binders of control antibody PGV04, counter-screen for PG9 antibody binder project, biochemical, TR-FRET, distinct HIV envelope site; TR-FRET PGV04 antibody-gp120 binding; shares compounds with PG9 binder; 1,500 tested, 95% active; AID 651604, 2012; inhibition, % at 6.7 µM; in the data active means inhibition above about 9.5%
Starred values were filed as active, the others as inactive; · = not tested or not shown.

SMILES	NR1D1 modulator	NR2E3 ag-1	NR2E3 ag-2	PG9 binder	NR2E3 ag confirm	PPARg-NCOR2 ctr	others
Cn1c(=S)[nH]c2c(c1=O)C(C)(C)Cc1ccccc1-2	-5	39*	15	17*	41*	35*	PG9 binder conf=11*;PGV04 Ab binding=11*
C=CCC(O)(CC=C)C(C)N (centres undefined)	4	0	-18	1	·	·
Cc1cccc(-c2nc(=S)c3c(n2Cc2ccco2)CCCC3)c1	2	28*	10	2	4	8
CCOC(=O)c1nc(C)sc1-c1ccnn1S(=O)(=O)c1ccc(Cl)cc1Cl	-3	-3	-21	0	·	·
O=C(C1=C(O)C(=O)N(CCCn2ccnc2)C1c1ccc(F)cc1)c1ccco1 (centres undefined)	0	36*	-8	2	4	2
COc1ccc2nc(NC(=O)CSc3nc4ccccc4o3)sc2c1	18	20*	14	21*	9	16	PG9 binder conf=27*;PGV04 Ab binding=45*
O=C(O)c1ccccc1C(=O)Nc1ccccc1NC(=O)c1ccccc1C(=O)O	6	-4	-160	-1	·	·
CC1(C)Cc2ccccc2-c2nc(NN)[nH]c(=O)c21	3	1	5	-1	·	·
CCCCNC(=O)CCn1c(=O)c2cccn2c2ccc(F)cc21	-5	·	-12	0	·	·
O=c1[nH]c(CN2CCN(c3ncccn3)CC2)nc2c(Br)cc(Br)cc12	9	27*	38	3	14	25*
Cn1c(C(=O)OCC(=O)NCc2cccs2)cc2sccc21	7	0	2	9.6*	·	·	PG9 binder conf=17*;PGV04 Ab binding=27*
C=CCOc1ccc(C2C(C(=O)c3ccc(C)o3)=C(O)C(=O)N2Cc2cccnc2)cc1 (centres undefined)	-4	20*	-1	11*	5	5	PG9 binder conf=27*;PGV04 Ab binding=31*
O=C(O)CCCCC1SCC2NC(=O)NC21 (centres undefined)	1	38*	-35	-1	5	25*
CCN(CC)C(=O)c1[nH]cnc1C(=O)NCC(=O)OC(C)(C)C	6	3	8	-1	·	·
O=C(c1ccc2nc[nH]c2c1)N1CCN(S(=O)(=O)c2cccc(Cl)c2)CC1	0	·	3	0	·	·
O=C(COC(=O)c1cc(-c2ccc(Cl)s2)nc2ccccc12)NCc1ccco1	-5	0	-30	1	·	·
Nc1ccc2c(c1)C(=O)C(=O)c1ccccc1-2	-21	20*	70	-42	9	48*
CSc1nc(Sc2ccccc2Cl)c2ccccc2n1	3	26*	-2	9.1*	10	13	PG9 binder conf=17*;PGV04 Ab binding=22*
CCOc1cccc(C2C(C(=O)c3ccc(C)o3)=C(O)C(=O)N2CCCn2ccnc2)c1 (centres undefined)	0	24*	-9	9.1*	29*	28*	PG9 binder conf=15*;PGV04 Ab binding=19*
COc1ccc(-c2cc(CNC(=O)CN3CCN(C)CC3)on2)cc1	3	0	-15	0	·	·
COC(=O)C1=C(C)N(Cc2cccc(C(F)(F)F)c2)C(=NCc2cc(OC)c(OC)c(OC)c2)NC1c1ccc(Cl)cc1 (centres undefined)	-1	·	·	-1	·	·
C=CC[C@H]1C(C(=O)OCC)=CC[C@@H](c2ccccc2)N1S(=O)(=O)c1ccc(C)cc1	11	·	-16	0	·	·
CCOC(=O)c1c(-c2ccc(C)cc2)csc1NC(=O)/C(C#N)=C/c1ccc(O)c(OC)c1	4	·	-25	0	·	·
Cc1cc(=O)nc2c3ccccc3n(C(C)C(=O)NCCC(C)C)n12 (centres undefined)	-1	3	12	-3	·	·
C=CCN(CC=C)Cc1c(O)ccc2c1oc(=O)c1ccccc12	2	34*	-34	5	14	-4
SMILES	NR1D1 modulator	NR2E3 ag-1	NR2E3 ag-2	PG9 binder	NR2E3 ag confirm	PPARg-NCOR2 ctr	others
COCCCN1C(=O)C(O)=C(C(=O)c2ccc(C)o2)C1c1cccc(Br)c1 (centres undefined)	1	45*	-32	19*	20*	20*	PG9 binder conf=20*;PGV04 Ab binding=26*
O=Cc1cccn1-c1ccc2ccccc2c1	1	-3	-32	-1	·	·
COc1ccc(Cn2ccc3ccc(-c4ccc5ccn(C(=O)c6ccccc6)c5c4)cc32)cc1	-15	·	·	·	·	·
COc1ccc(N=Cc2c(O)c3ccccc3oc2=O)cc1	3	-1	-31	32*	·	·	PG9 binder conf=27*;PGV04 Ab binding=39*
COc1cc(Cl)cc(C(=O)O)c1OCC(=O)O	-3	2	-2	-1	·	·
COc1ccc(/C=N/NC(=O)C(=O)N2CCN(c3ccccc3OC)CC2)cc1	-3	30*	-19	1	-6	-9
COc1ccc(Cn2ccc3ccc(-c4ccc5ccn(C(=O)C6CCCCC6)c5c4)cc32)cc1	16	·	·	·	·	·
COc1cccc(C(C)(O)c2nc(-c3ccccc3)cs2)c1 (centres undefined)	-4	·	3	-1	·	·
O=C(NC1CCN(Cc2ccccc2)CC1)c1cc(-c2ccccn2)nc2ccccc12	-2	-2	-13	-2	·	·
COCCCNC(=O)C[C@H]1C[C@@]2(C(=O)OC)C(=C[C@H](C(C)(C)C)O[C@@H]2C)N(Cc2ccco2)C1=O	6	·	·	·	·	·
COc1ccc(NC(=O)CCNS(=O)(=O)c2cc(Br)ccc2Br)cc1S(N)(=O)=O	5	23*	12	-2	-8	-7
CCCOc1ccc(C(CC(=O)O)NC(=O)c2sc3ccccc3c2Cl)cc1 (centres undefined)	-1	6	7	11*	·	·	PG9 binder conf=15*;PGV04 Ab binding=21*
OC[C@@H]1CN(Cc2cccnc2)C[C@H](n2cnc3c(N4CCOCC4)ncnc32)O1	2	·	-35	2	·	·
CCC1(C)Cc2ccccc2-c2[nH]c(=S)[nH]c(=O)c21 (centres undefined)	-1	31*	12	32*	20*	17	PG9 binder conf=6;PGV04 Ab binding=8
